We go through 15 compounds from ChEMBL document CHEMBL4152217, “Quinonoid compounds via reactions of lawsone and 2-aminonaphthoquinone with α-bromonitroalkenes and nitroallylic acetates: Structural diversity by C-ring modification and cytotoxic evaluation against cancer cells” (Eur J Med Chem, 2018).

One may read the IC50 as the concentration that gives 50% inhibition.

A short description of series [1]: Selectivity index, ratio of IC50 for human PBMC cells to IC50 for human NCI-H460 cells. In kind it is toxicity. The settings on record: PBMC cells versus NCI-H460 cells.
In a further series the test system is NCI-H460. Description: Cytotoxicity against human NCI-H460 cells assessed as reduction in cell viability after 72 hrs by MTT assay. Particulars: NCI-H460, 72 h.
The test system of another series is PC-3. Description: Cytotoxicity against human PC3 cells assessed as reduction in cell viability after 72 hrs by MTT assay. In kind it is functional, cell-based. The settings on record: PC-3, 72 h. The essentials:
(§1)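 MTT viability assay. Cancer lines grown in RPMI 1640 and L929 fibroblasts in DMEM, each with 10% FBS, 2 mM glutamine, penicillin/streptomycin, 37 °C, 5% CO2. PBMC were taken from healthy donors by density-gradient centrifugation, kept in RPMI with 20% FBS and stimulated with 2% phytohemagglutinin. Cells were exposed 72 h (0.01–27.32 µM). MTT 0.5 mg/mL for 3 h, absorbance read at 550 nm. IC50 with 95% CI from nonlinear regression; triplicate, ≥3 independent experiments.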
(Formazan colour is commonly taken as a measure of viable cells.)

The next series relates to SF-295. As to the kind of experiment: Cytotoxicity against human SF295 cells assessed as reduction in cell viability after 72 hrs by MTT assay. The settings on record: SF-295, 72 h.
The subject of series [2] is HCT-116. Description: Cytotoxicity against human HCT116 cells assessed as reduction in cell viability after 72 hrs by MTT assay. The format is functional, cell-based. Particulars: HCT-116, 72 h. The essentials: as §1
Another series deals with PBMC. As to the kind of experiment: Cytotoxicity against human PBMC cells assessed as reduction in cell viability after 72 hrs by MTT assay.
In the next series the test system is L929. As to the kind of experiment: Cytotoxicity against mouse L929 cells assessed as reduction in cell viability after 72 hrs by MTT assay. The settings on record: L929, 72 h. The format is cell-based. The essentials:
as §1

A further series concerns HL-60. As to the kind of experiment: Cytotoxicity against human HL60 cells assessed as reduction in cell viability after 72 hrs by MTT assay. Particulars: HL-60, 72 h. The format is functional, cell-based. The essentials: as §1
The test system of a further series is OVCAR-8. Description: Cytotoxicity against human OVCAR8 cells assessed as reduction in cell viability after 72 hrs by MTT assay. Particulars: OVCAR-8, 72 h.
A further series has as its system MX1. As to the kind of experiment: Cytotoxicity against human MX1 cells assessed as reduction in cell viability after 72 hrs by MTT assay. Particulars: MX1, 72 h.
The subject of another series is Jurkat. Description: Cytotoxicity against human Jurkat cell viability after 72 hrs by MTT assay.
Series [3] concerns HCT-116. As to the kind of experiment: Induction in oxidative stress in human HCT116 cells assessed as nitrite level at 5 uM after 24 hrs by Griess reagent based assay. In kind it is functional. The essentials: (§2)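 HCT-116 cells were treated 24 h. Culture supernatant was mixed 1:1 with Griess reagent (sulfanilamide/N-(1-naphthyl)ethylenediamine in H3PO4) for 10 min at room temperature, and absorbance read at 560 nm. Nitrate/nitrite was quantified against a NaNO2 standard curve (0.75–100 µM). Vehicle was the negative control and H2O2 10 µM the positive control; three independent experiments, mean ± S.E.M.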

For series [4], the system named is HCT-116. Description: Induction in oxidative stress in human HCT116 cells assessed as increase in nitrite level after 24 hrs by Griess reagent based assay. In kind it is functional, cell-based. The method in brief: as §2
Series [5] relates to HCT-116. Description: Induction of DNA damage in human HCT116 cells assessed as DNA damage index at 5 uM after 24 hrs by ethidium bromide staing based flurescence microscopic analysis (8.3 +/- 0.88). The format is functional.
In series [6] the test system is HCT-116. As to the kind of experiment: Induction in oxidative stress in human HCT116 cells assessed as nitrite level at 10 uM after 24 hrs by Griess reagent based assay. The format is functional. The method in brief: as §2
For orientation: Nitrite, measured by Griess reagent, commonly stands in for NO production.

Series [7] has as its system HCT-116. Description: Induction of DNA damage in human HCT116 cells assessed as DNA damage index at 10 uM after 24 hrs by ethidium bromide staing based flurescence microscopic analysis (8.3 +/- 0.88). The format is functional.

Molecules are shown by their SMILES. Some results are limits rather than exact numbers.

On to `COc1ccc(-n2cc(-c3ccc(Cl)cc3)c3c2C(=O)c2ccccc2C3=O)cc1`, for which the selectivity ratio in series [1] was > 3.1. The half-maximal inhibitory concentration (IC50) in the series on NCI-H460 is 3.81 µM; in the series on PC-3 it was 8.66 µM; in the series with SF-295 it was 4.28 µM; in the series on HCT-116 [2], 8.88 µM; in the series with PBMC, > 12.1 µM; in the series on L929 it was > 12.1 µM. Also, the half-maximal inhibitory concentration (IC50) in the series with HL-60 was 3.15 µM.

`COc1ccc(-c2coc3c2C(=O)c2ccccc2C3=O)cc1`: the IC50 in the series with OVCAR-8 worked out at 6.01 µM; in the series with NCI-H460, 6.34 µM; with PC-3, 4.96 µM; in the series on MX1 it was 5.59 µM; in the series with Jurkat, 3.81 µM; in the series with SF-295, 4.99 µM. The IC50 was 5.78 µM in the series on HCT-116 [2], > 16.4 µM with PBMC, > 16.4 µM in the series on L929 and 4.31 µM in the series with HL-60.

For `COc1ccc(-c2coc3c2C(=O)c2ccccc2C3=O)cc1OC`, the IC50 in the series with OVCAR-8 came to 4.69 µM; in the series with NCI-H460 it was 4.07 µM; in the series with PC-3 it was 3.89 µM; in the series on MX1, 5.05 µM; with Jurkat it was 3.71 µM; in the series on SF-295 it was 3.74 µM. The IC50 in the series with HCT-116 [2] was 5.2 µM; in the series with PBMC, > 15 µM; with L929, > 15 µM; with HL-60 it was 3.41 µM.

Turning to `O=C1c2ccccc2C(=O)c2c(-c3ccc(F)cc3)coc21`, the concentration for half-maximal inhibition (IC50) with OVCAR-8 stood at 5.43 µM; with NCI-H460, 4.34 µM; with PC-3 it was 3.97 µM; with MX1, 5.2 µM; in the series on Jurkat, 3.45 µM; in the series with SF-295, 6.33 µM. The 50% inhibitory concentration (IC50) in the series on HCT-116 [2] is 6.02 µM; with PBMC it was > 17.1 µM; in the series with L929 it was 13.6 µM; with HL-60 it was 3.28 µM.

Consider `O=C1c2ccccc2C(=O)c2c(-c3cccc4ccccc34)coc21`, for which the IC50 was found to be 3.88 µM in the series with OVCAR-8; 3.79 µM in the series on NCI-H460; 1.82 µM in the series with PC-3; 3.3 µM in the series with MX1; 2.09 µM in the series with Jurkat; 4.44 µM in the series with SF-295. Besides, the IC50 in the series on HCT-116 [2] is 6.17 µM; in the series on PBMC, > 15.4 µM; in the series on L929 it was 13 µM; in the series with HL-60, 2.37 µM.

Turning to `CSc1ccc(-c2coc3c2C(=O)c2ccccc2C3=O)cc1`, the IC50 in the series on OVCAR-8 was determined as 4.09 µM; with NCI-H460, 4.68 µM; with PC-3, 2.49 µM; with MX1, 4.74 µM; with Jurkat, 2.18 µM; with SF-295 it was 3.43 µM. Moreover, the half-inhibitory concentration (IC50) is 6.03 µM in the series with HCT-116 [2], > 15.6 µM with PBMC, > 15.6 µM in the series on L929 and 3.09 µM with HL-60.

Consider `O=C1c2ccccc2C(=O)c2c(-c3cccc4c3OCO4)coc21`, for which the Activity with HCT-116 [3] was 5.33 µM; in the series on HCT-116 [4], “Dose-dependent effect”; in the series with HCT-116 [6], 8.33 µM. The Activity_index is 42.88 with HCT-116 [5] and 82.77 with HCT-116 [7]. Besides, the IC50 in the series on OVCAR-8 turned out to be 3.08 µM; in the series with NCI-H460, 3.61 µM; in the series on PC-3 it was 2.54 µM; in the series with MX1, 2.92 µM; with Jurkat, 2.04 µM; in the series on SF-295 it was 3.71 µM. Also, the 50% inhibitory concentration (IC50) was 2.76 µM in the series with HCT-116 [2], > 15.7 µM in the series with PBMC, > 15.7 µM in the series on L929 and 2.23 µM in the series on HL-60.

As to `O=C1c2ccccc2C(=O)c2c(-c3cccs3)coc21`, the IC50 in the series on OVCAR-8 was 5.39 µM; with NCI-H460, 5.67 µM; in the series on PC-3, 4.85 µM; in the series with MX1, 4.92 µM; in the series on Jurkat, 4.21 µM; with SF-295 it was 4.96 µM. Moreover, the IC50 in the series on HCT-116 [2] was 5.17 µM; in the series on PBMC, > 17.9 µM; in the series with L929 it was > 17.9 µM; with HL-60, 3.28 µM.

For `COc1ccc(-c2cn(-c3ccc(F)cc3)c3c2C(=O)c2ccccc2C3=O)cc1`, the half-inhibitory concentration (IC50) in the series with NCI-H460, in the series on PC-3, with SF-295, in the series on HCT-116 [2], in the series with PBMC and with L929 was > 13.2 µM throughout. Further, the IC50 in the series on HL-60 is > 13.2 µM.

`CCOC(=O)Cc1oc2c(c1-c1ccc(OC)c(OC)c1)C(=O)c1ccccc1C2=O`: the concentration for half-maximal inhibition (IC50) with NCI-H460 is 7.53 µM; in the series with PC-3, > 11.9 µM; in the series on SF-295 it was > 11.9 µM; in the series with HCT-116 [2], 6.16 µM; in the series with PBMC, > 11.9 µM; with L929 it was 8.47 µM. Also, the IC50 with HL-60 is 3.97 µM.

With `CCOC(=O)Cc1c(-c2ccc(Cl)cc2)c2c(n1-c1ccc(OC)cc1)C(=O)c1ccccc1C2=O`, the 50% inhibitory concentration (IC50) in the series with NCI-H460, with PC-3, with SF-295, in the series on HCT-116 [2], in the series with PBMC and in the series with L929 was > 10 µM each time. Also, in the series with HL-60, the half-inhibitory concentration (IC50) is > 10 µM.

Turning to `O=C1c2ccccc2C(=O)c2c(-c3ccc(Br)cc3)coc21`, the IC50 in the series on OVCAR-8 is 2.98 µM; with NCI-H460, 4.88 µM; with PC-3 it was 2.61 µM; in the series with MX1, 3.23 µM; in the series with Jurkat, 2.78 µM; in the series with SF-295, 3.49 µM. Besides, the IC50 was 5.39 µM in the series on HCT-116 [2], > 14.2 µM with PBMC, > 14.2 µM in the series with L929 and 2.64 µM in the series on HL-60.

As for `O=C1c2ccccc2C(=O)c2c(-c3ccccc3[N+](=O)[O-])coc21`, the half-inhibitory concentration (IC50) stood at 2.25 µM in the series with OVCAR-8; 2.53 µM in the series with NCI-H460; 1.59 µM in the series on PC-3; 2.85 µM in the series with MX1; 1.47 µM with Jurkat; 2.94 µM in the series on SF-295. Besides, the IC50 in the series with HCT-116 [2] was 1.28 µM; with PBMC it was > 15.7 µM; in the series on L929, > 15.7 µM; in the series on HL-60, 1.66 µM.

Regarding `CCOC(=O)Cc1c(-c2ccc(OC)c(OC)c2)c2c(n1-c1ccc(Cl)cc1)C(=O)c1ccccc1C2=O`, the IC50 in the series on NCI-H460, in the series on PC-3, in the series on SF-295, with HCT-116 [2], in the series on PBMC and with L929 was > 9.45 µM throughout. Moreover, the IC50 in the series with HL-60 was > 9.45 µM.

As to `Cc1ccc(-c2cn(-c3ccc(Br)cc3)c3c2C(=O)c2ccccc2C3=O)cc1`, the concentration for half-maximal inhibition (IC50) in the series with NCI-H460, in the series with PC-3, with SF-295, in the series with HCT-116 [2], with PBMC and in the series on L929 was > 12.1 µM each time. In addition, the half-maximal inhibitory concentration (IC50) with HL-60 was > 12.1 µM.
